HKDC1 inhibitor – HKDC1 (human) hexokinase inhibition; 340,000 tested, 0.16% active; AID 493160; inhibition, % at 20 µM; recombinant HKDC1, G6PDH/diaphorase resazurin coupled fluorescence;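 active = inhibition above about 35% when tested at 20 µM, limit read from the data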
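test system = in-house recombinant HK5 (HKDC1) enzyme | amount = HKDC1 at 5 µg/mL | control set = DMSO-enzyme wells negative, buffer-substituted wells positive | compound = one dose of 20 µM, 1% DMSO | schedule = reaction time 90 min, room temperature, protected from light | technique = resorufin fluorescence at 613 nm | reagent = glucose with 1 mM ATP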
APOBEC3G inh – blocks human APOBEC3G single-stranded DNA deamination | inhibition, % at 20 µM | Q9HC16 | 330,000 tested, 0.28% active | AID 493012 | recombinant A3G, ssDNA deamination FAM/TAMRA fluorescence;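 active = inhibition of at least 40% at 20 µM, with no more than 30% in the related APOBEC3A deaminase screen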
APOBEC3A inh – inhibitors of human APOBEC3A DNA deaminase. inhibition, % at 20 µM. recombinant A3A, FAM/TAMRA ssDNA deamination fluorescence. 330,000 tested, 0.41% active. AID 493011;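 active = at least 40% inhibition at 20 µM here, with at most 30% in a related deaminase screen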
Target sequence (P31941 whole entry, looked up): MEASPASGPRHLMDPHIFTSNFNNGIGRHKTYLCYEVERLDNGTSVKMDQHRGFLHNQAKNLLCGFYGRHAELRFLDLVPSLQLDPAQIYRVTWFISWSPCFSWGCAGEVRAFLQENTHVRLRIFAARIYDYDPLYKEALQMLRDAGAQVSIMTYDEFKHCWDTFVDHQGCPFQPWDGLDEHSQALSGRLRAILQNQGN
hiPSC survival – enhancers of human iPSC single-cell survival | AID 602274 | hiPSC single-cell survival, ATPlite luminescence; 100% = ROCK inhibitor wells, 0% = DMSO | 360,000 tested, 0.044% active | survival enhancement, % at 20 µM; in the data active = survival enhancement above about 18%;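 also: cells exposed to compounds for 16 hours before the ATP read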
PfG6PD inh – PfG6PD (Plasmodium falciparum) enzyme inhibition; PfGluPho enzyme, NADPH resazurin-diaphorase fluorescence; inhibition, % at 20 µM; 350,000 tested, 0.78% active;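 active = inhibition reaching at least a set limit at 20 µM in the primary screen, cut at about 59% in these data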
Hits are given with their value; – = inactive; · = no result shown; ! = not confirmed by another sample. Most compounds without a hit are left out; they make up all but 1.4% or so of the library.

SMILES	HKDC1 inhibitor	APOBEC3G inh	APOBEC3A inh	hiPSC survival	PfG6PD inh
O=C(O)c1ccccc1NS(=O)(=O)c1cccc(C(F)(F)F)c1	–	–	–	–	–
Cc1cc(C(=O)N2CCCC(C(=O)c3ccc4ccccc4c3)C2)n(C)n1 (stereo not drawn)	–	–	–	–	–
O=C1Nc2ccccc2/C1=C/c1ccc([N+](=O)[O-])cc1	–	–	–	–	–
O=C1NC(=O)/C(=C\c2cn(CC(=O)N3CCOCC3)c3ccccc23)S1	–	–	–	–	–
COc1ccc(N(C(=O)c2ccncc2)S(=O)(=O)c2cccc([N+](=O)[O-])c2)cc1	–	–	–	–	–
O=C1Nc2ccc(Br)cc2C1Cc1ccccc1F (stereo not drawn)	–	–	–	–	88.5
CC(C)n1nnnc1C1c2ccccc2C(=O)N1CCOc1ccccc1 (stereo not drawn)	·	·	·	–	·
NC(=O)c1ccc(Nc2nc(C(N)c3ccccc3Cl)cs2)cc1 (stereo not drawn)	·	·	·	27.8	·
COc1ccc(Br)cc1C1CC(=O)N2CN(Cc3ccccc3)CSC2=C1C#N (stereo not drawn)	–	–	–	–	71.5
Nc1ccc(N)c(C(=O)O)c1	36	–	–	–	71
COc1ccc(CS(=O)(=O)/C(Cl)=C(/Cl)C(=O)Nc2ccc(OC)nc2)cc1	–	–	–	37	–
CCC(C(=O)N1CCOCC1)n1nc(C)c2sc3ccccc3c2c1=O (stereo not drawn)	–	–	–	–	–
Cn1c(SCC(=O)N/N=C/C=C\c2ccco2)nc2ccccc21	–	–	–	–	62
Cn1c(Cl)c(/C=N/OC(=O)c2ccc(Cl)cc2)c2ccccc21	–	–	–	22	–
CCOC(=O)C1=C(C)c2ccccc2N(C(=O)OC)C1(C)C(=O)OCC (stereo not drawn)	–	–	–	–	61
COc1ccc(NC(=O)c2cc3c(COC(C)=O)cnc(C)c3oc2=Nc2cccc(C(=O)O)c2)c(OC)c1	–	–	–	–	67.8
Cc1ccc(CCN2CC(C(=O)NCCCN3CCCCCC3)CC2=O)cc1 (stereo not drawn)	–	–	–	22	–
COc1ccc(S(=O)(=O)C(C#N)c2nc3ccccc3nc2N2CCCCC2)cc1 (stereo not drawn)	–	41	–	–	–
Cc1cc(C)n2cc(CSc3nc4cc(Cl)ccc4o3)nc2n1	–	–	–	–	–
O=C(COc1ccccc1)Nc1nc(-c2ccncc2)cs1	–	–	–	34.3	–
O=C1NCCN1c1ccccc1	–	·	·	29	–
Cc1ccc(CSCC2Nc3ccc(C(=O)N4CCN(c5cccc(C)c5)C(C)C4)cc3NC2=O)cc1 (stereo not drawn)	·	45.8	–	·	·
CCn1cc(C(=O)N2CCCC(CO)(Cc3ccccc3C)C2)cn1 (stereo not drawn)	–	–	–	–	–
O=C1CN(CC(=O)Nc2cccc(Cl)c2Cl)c2ccccc2N1	–	–	–	–	–
N=C1/C(=C\c2ccc(-c3ccc(C(=O)O)cc3)o2)C(=O)N=C2SC=C(c3ccccc3)N12	40	·	·	–	–
SMILES	HKDC1 inhibitor	APOBEC3G inh	APOBEC3A inh	hiPSC survival	PfG6PD inh
C=C(C)Cn1c(C)cc(C)c(S(=O)(=O)c2ccc(C)cc2)c1=O	–	–	–	–	–
CC1(c2ccccc2)NC(=O)N(CC(=O)Nc2ccccc2C(=O)NC2CC2)C1=O (stereo not drawn)	–	–	–	–	–
O=C1NC[C@@H](CCCCN2C[C@H](Cc3ccccc3)N(CC3CCCCC3)C(=O)C2=O)N(CCc2ccccc2)C1=O	·	·	·	–	·
CC/C(Cc1ccccc1)=N/NC(=O)CNC(=O)c1ccc(Cl)cc1Cl	–	–	–	–	–
CC(=O)N(C1=C(N)C(=O)c2ccccc2C1=O)C(C)C	–	–	–	–	–
Cn1c(/N=C/c2c(O)ccc3ccccc23)nc2ccccc21	54	·	·	–	76
Cc1ccc(S(=O)(=O)N(C(=O)c2ccncc2)c2ccc(OC(=O)c3ccncc3)c3ccccc23)c(C)c1	38	–	–	–	73
CCCn1c(/N=C/c2ccccc2O)nc2ccccc21	–	–	–	–	–
COc1cccc(C(=O)Nc2nnc(Cc3ccc(OC)c(OC)c3)s2)c1	–	–	–	–	–
COc1ccc(/C=N/n2c(-c3ccccc3)n[nH]c2=S)cc1	–	–	–	–	–
O=c1cc(-c2ccccc2)nc2nc(SCc3ccccc3)[nH]n12	–	–	–	31.4	–
COc1ccccc1/C=N/NC(=O)c1ccccc1Cl	–	–	–	–	–
CN(C)c1ccc(C(=O)OCc2ccccc2)cc1	–	–	–	–	–
CCCNC(=O)C1(C)CCCN(CCOc2ccccc2)C1 (stereo not drawn)	·	·	·	–	·
